One test concerns HPNE. In words: MTT proliferation assay, HPNE cells. The class given is cell-based. The settings on record: Homo sapiens, 24 h; for IC20: read-out: Approx. IC20; for IC50: read-out: Approx. IC50. The procedure, abridged:
(§1)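 Cells were seeded at 4 × 10^3/well in 96-well plates and dosed 24 h later with graded concentrations of test compound for 24 h, with DMSO solvent control. Proliferation was read by modified MTT assay and approximate IC20/IC50 reported; triplicates, three independent experiments. Culture media, all at 37°C/5% CO2, were: BxPC-3 and Capan-2 RPMI/10% FBS; MIA PaCa-2 high-glucose DMEM/10% FBS/5% horse serum; PANC-1 DMEM/10% FBS; HPNE HPNE base medium/5% FBS/EGF.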
For orientation: Tetrazolium dyes change colour on reduction, which living cells bring about.

Another test relates to PANC-1. The test can be described thus: MTT proliferation assay, PANC-1 cells. It is filed as cell-based. The note with it: Homo sapiens, PANC-1, 24 h; for IC20: read-out: Approx. IC20; for IC50: read-out: Approx. IC50. In outline: as §1
The next test has as its system MIA PaCa-2. In words: MTT proliferation assay, MIA PaCa-2 cells. The class given is cell-based. The note with it: Homo sapiens, MIA PaCa-2, 24 h; for IC20: read-out: Approx. IC20; for IC50: read-out: Approx. IC50. The procedure, abridged: as §1
In test [1] the test system is Capan-2. The test can be described thus: MTT proliferation assay, Capan-2 cells. The class given is cell-based. The settings on record: Homo sapiens, Capan-2, 24 h; for IC20: read-out: Approx. IC20; for IC50: read-out: Approx. IC50. In outline: as §1
The test system of the next test is BxPC-3. In words: MTT proliferation assay, BxPC-3 cells. It is filed as cell-based. The note with it: Homo sapiens, BXPC-3, 24 h; for IC20: read-out: Approx. IC20; for IC50: read-out: Approx. IC50. The procedure, abridged:
as §1

For test [2], the system named is Capan-2. The test can be described thus: Annexin V apoptosis assay, Capan-2. The class given is cell-based, human. The note with it: 24h, Nx 50 μg/mL, GEM 0.5 μM, alone or in combination.
The subject of a further test is phospho-p65 (pp65). The test can be described thus: Immunoblot analysis of pp65. The class given is cell-based, human. The settings on record: MIA PaCa-2; 24h; GEM 0.5 μM alone or with Nx 20 μg/mL.
A further test has as its system p105. In words: Immunoblot analysis of p105. It is filed as cell-based, human. The note with it: MIA PaCa-2; 24h; GEM 0.5 μM alone or with Nx 20 μg/mL. The procedure, abridged: (§2)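 MIA PaCa-2 cells were exposed for 24 h to medium alone, test extract (20 μg/mL), nucleoside drug (0.5 μM), or both. They were lysed in 2x SDS buffer with protease and phosphatase inhibitors, run on 10% SDS-PAGE and transferred to nitrocellulose. Blocking was 1 h at RT in 5% milk or 5% BSA/TBST, primary antibody 2 h at RT, then HRP secondary 1 h. Detection was ECL; blots are representative of three independent experiments.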
For orientation: Immunoblotting shows a protein as a band on a membrane.

The subject of the next test is p50. The test can be described thus: Immunoblot analysis of p50. The class given is cell-based, human. The note with it: MIA PaCa-2; 24h; GEM 0.5 μM alone or with Nx 20 μg/mL. In outline: as §2
In test [3] the test system is GEM-resistant BxPC-3 (GRB) cells. In words: Proliferation assay, GEM-resistant BxPC-3. The class given is cell-based, human. The note with it: 24h.
The test system of test [4] is GEM-resistant Capan-2 (GRC) cells. The test can be described thus: Proliferation assay, GEM-resistant Capan-2. It is filed as cell-based, human. The note with it: 24h. The procedure, abridged: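 The resistant Capan-2 line was derived by stepwise nucleoside drug exposure: 5 μM for 4 days, 5 μM for 1 week, 7.5 μM for 1 week, each followed by drug-free recovery, then 10 μM for 4 months. It was kept in RPMI/10% FBS plus drug. Resistant and parental cells were treated with graded doses for 24 h, and proliferation was read by MTT; triplicates, three independent experiments.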

The term IC20 denotes the point of the concentration-response curve where the effect stands at 20%. For orientation: IC50 means the concentration at which inhibition is half-maximal. With `CCCCC[N+]12CCc3cc4c(cc3C1Cc1ccc(OC)c(OC)c1C2)OCO4.[Cl-]` (centres unmarked) [Ber 2-4, 9,10-dimethoxy-7-pentyl-5,6,7,8,13,13a-hexahydro-[1,3]dioxolo[4,5-g]isoquinolino[3,2-a]isoquinolin-7-ium chloride], the 20% effect concentration (IC20) with HPNE was about 25 µg/mL; in the test with PANC-1, about 1 µg/mL; in the test with MIA PaCa-2 it was about 10 µg/mL; in the test with Capan-2 [1] it was about 5 µg/mL; in the test with BxPC-3, about 5 µg/mL. Also, the IC50 with HPNE is about 75 µg/mL; in the test on PANC-1, about 5 µg/mL; in the test on MIA PaCa-2, about 30 µg/mL; in the test with Capan-2 [1] it was about 75 µg/mL; with BxPC-3, about 25 µg/mL.
Turning to `COc1ccc2c(c1OC)C[N+]1(Cc3ccc(Br)cc3)CCc3cc4c(cc3C1C2)OCO4.[Br-]` (centres unmarked) [Ber 2-8, 7-(4-bromobenzyl)-9,10-dimethoxy-5,6,7,8,13,13a-hexahydro-[1,3]dioxolo[4,5-g]isoquinolino[3,2-a]isoquinolin-7-ium bromide], the IC20 in the test on HPNE is about 25 µg/mL; in the test on PANC-1, about 5 µg/mL; in the test with MIA PaCa-2, about 5 µg/mL. In addition, the figures for the IC50 in the test on HPNE, in the test with PANC-1 and in the test with MIA PaCa-2 were about 50 µg/mL, about 50 µg/mL and about 20 µg/mL, respectively.
Consider `COc1ccc2cc3[n+](cc2c1OC)CCc1cc2c(cc1-3)OCO2` [Berberine], for which the IC20 was about 5 µg/mL in the test with HPNE; about 2.5 µg/mL in the test with PANC-1; about 5 µg/mL with MIA PaCa-2; about 5 µg/mL in the test with Capan-2 [1]; about 5 µg/mL in the test on BxPC-3. In addition, the IC50 with HPNE was about 75 µg/mL; with PANC-1, about 50 µg/mL; in the test with MIA PaCa-2, about 25 µg/mL; with Capan-2 [1] it was about 75 µg/mL; in the test with BxPC-3 it was about 25 µg/mL.
With `Nc1ccn([C@@H]2O[C@H](CO)[C@@H](O)C2(F)F)c(=O)n1` [GEM, gemcitabine], in the test on Capan-2 [2], the “apoptosis induction (Annexin V)” value is “did not observe Annexin positive cells”. Further, in the test with phospho-p65 (pp65), the “levels of pp65” value is on record as “induced”. Moreover, the “levels of p105” value with p105 was “induced”. Moreover, the “levels of p50” value with p50 is recorded as “induced”. For the same compound, in [3], the “proliferation of GRB cells compared to WT parental BxPC-3” value is “significantly higher level of tolerance”. For the same compound, the “proliferation of GRC cells compared to WT parental Capan-2” value in [4] is on record as “significantly higher level of tolerance”.

Values taken from article PMC5800424 (Molecular carcinogenesis, 2016).
